Results pooled from the literature.
Protocols differ between the studies behind these lines.
SLC6A4: Sodium-dependent serotonin transporter (SLC6A4, Homo sapiens, UniProt P31645)
DRD1: D(1A) dopamine receptor (DRD1, Homo sapiens, UniProt P21728)
rep main protease: Replicase polyprotein 1ab, main protease (rep, Porcine epidemic diarrhea virus, UniProt P0C6Y4)
rep papain-like protease: Replicase polyprotein 1ab, papain-like protease (rep, Porcine epidemic diarrhea virus, UniProt P0C6Y4)

`CCOC(=O)[C@@]12C[C@@H]1[C@@H](n1cnc3c(NCCCCCc4ccccc4)nc(C#Cc4ccc(Cl)s4)nc31)[C@H](O)[C@@H]2O` has an inhibition of 1% (SLC6A4; ligand displacement, radioligand; 10 µM, cell membranes).
The inhibition of `Cc1cc(F)cc2c(CCC(=O)N[C@@H]3C(=O)NC[C@H]3O)c(-c3ccc(F)cc3)[nH]c12` is reported as 11% (DRD1; cell-free assay; 10 µM).
For `CCOC(=O)[C@@]12C[C@@H]1[C@@H](n1cnc3c(NCCCCc4ccccc4)nc(I)nc31)[C@H](O)[C@@H]2O`, the inhibition was 20% (SLC6A4; ligand displacement, radioligand; 10 µM).
With `Cc1cc(O)c(-c2ccc([C@@H](C)CN(C)C)cc2)c2c1[nH]c(=O)c1sccc12` the inhibition was 15.6% (Mitogen-activated protein kinase kinase kinase 6 (MAP3K6, Homo sapiens, UniProt O95382); enzyme activity, inhibitor; 0.1 µM).
`N#C[C@@]12C[C@@H]1[C@@H](n1cnc3c(Nc4ccccc4)nc(C#Cc4ccc(Cl)s4)nc31)[C@H](O)[C@@H]2O` gave an inhibition of 12% (SLC6A4; ligand displacement, radioligand; 10 µM).
`COc1ccc(C(=O)NCc2cc(Br)c(OC)c(OC)c2)cc1` has an inhibition of 83.7% (rep main protease; enzyme activity, inhibitor, FRET; 10 µM).
`C#Cc1cc(-c2cc(Nc3nc(N[C@@H](C)c4ccc(F)cn4)ncc3Cl)n[nH]2)ccc1C=O` gave an inhibition of 22.5% (Serine/threonine-protein kinase Nek2 (NEK2, Homo sapiens, UniProt P51955); enzyme activity, inhibitor; 0.2 µM).
For `COc1cc(CNC(=O)c2cc3ccccc3n2C)cc(Br)c1OC`, the inhibition was 13% (rep papain-like protease; enzyme activity, inhibitor, FRET; 10 µM).
`OC[C@@]12C[C@@H]1[C@@H](n1cnc3c(NC(C4CCC4)C4CCC4)nc(C#Cc4ccc(Cl)s4)nc31)[C@H](O)[C@@H]2O` has an inhibition of 15% (SLC6A4; ligand displacement, radioligand; 10 µM).
`O=C1C=C(Nc2ccc(OCc3cn(Cc4ccccc4)nn3)cc2)C(=O)c2ccccc21` has an inhibition of 0% (BDNF/NT-3 growth factors receptor (NTRK2, Homo sapiens, UniProt Q16620); enzyme activity, inhibitor, radiometric; 10 µM).
`O=C(NCc1cc(O)c(O)c(Br)c1)c1cccc(Br)c1` gave an inhibition of 98.4% (rep main protease; enzyme activity, inhibitor, FRET; 10 µM).
With `CCN1/C(=C/C(C)=O)Sc2ccc(F)cc21` the inhibition was 4.51% (Type-2 angiotensin II receptor (AGTR2, Homo sapiens, UniProt P50052); ligand displacement, radioligand; 10 µM).
For `Cn1c(C(=O)NCc2cc(O)c(O)c(Br)c2)cc2ccccc21`, the inhibition was 86.3% (rep papain-like protease; enzyme activity, inhibitor, FRET; 10 µM).
The inhibition of `N#CC[C@@]12C[C@@H]1[C@@H](n1cnc3c(NCCCCCc4ccccc4)nc(I)nc31)[C@H](O)[C@@H]2O` is reported as 3% (SLC6A4; ligand displacement, radioligand; 10 µM).
With `O=C(NCc1cc(O)c(O)c(Br)c1)c1ccc2ccccc2n1` the inhibition was 45.5% (rep papain-like protease; enzyme activity, inhibitor, FRET; 10 µM).
With `NC/C(=C\F)COc1cccc(Cn2c(=S)[nH]c(=O)c3[nH]cnc32)c1` the inhibition was less than 50% (DRD1; ligand displacement, radioligand; 10 µM).
With `O=C(NCc1cc(O)c(O)c(Br)c1)c1cccc(CCl)c1` the inhibition was 103% (rep papain-like protease; enzyme activity, inhibitor, FRET; 10 µM).
`CNC(=O)[C@@]12C[C@@H]1[C@@H](n1cnc3c(Nc4ccccc4)nc(C#Cc4ccc(Cl)s4)nc31)[C@H](O)[C@@H]2O` gave an inhibition of 11% (SLC6A4; ligand displacement, radioligand; 10 µM).
